Experiment [1] has as its system Serratia marcescens. The experiment is described as follows: In vitro minimum inhibitory concentration was measured against Serratia marcescens 1071(beta lactamase producer) strain. The format is functional. The method in brief: (§1)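 Streptococci were tested on brain heart infusion agar plus 20 units/mL catalase, Proteus on Mueller-Hinton with 3% agar, and others on Mueller-Hinton agar. Inocula were 100-fold-diluted overnight cultures, about 3 × 10^4 CFU/spot, read after overnight incubation at 36 °C.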

In experiment [2] the test system is Escherichia coli. In words: In vitro minimum inhibitory concentration was measured against Escherichia coli 257 strain. The format is functional. Put shortly: as §1
For experiment [3], the system named is Pseudomonas aeruginosa. In words: In vitro minimum inhibitory concentration was measured against Pseudomonas aeruginosa 8780 strain. The format is functional. The method in brief: as §1
Experiment [4] has as its system Enterobacter cloacae. In words: Bacterial challenge for systemic murine infection against Enterobacter cloacae 5699. The format is functional. Put shortly: (§2)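 Mouse protection test in CD1 Swiss albino mice (18-20 g). Mice were infected intraperitoneally with 0.5 mL of diluted bacterial suspension. A single subcutaneous dose at the dorsal neck base was given within 5 min, with doses from 250 to 0.05 mg/kg. Six mice per group were used. ED50 was obtained by the Reed-Muench method.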

For experiment [5], the system named is Enterobacter cloacae. The experiment is described as follows: In vitro minimum inhibitory concentration was measured against Enterobacter cloacae 5699 strain. The format is functional.
The test system of experiment [6] is Klebsiella pneumoniae. The experiment is described as follows: In vitro minimum inhibitory concentration was measured against Klebsiella pneumoniae A strain. The format is functional. The method in brief: as §1
For experiment [7], the system named is Proteus vulgaris. In words: In vitro minimum inhibitory concentration was measured against Proteus vulgaris 1028BC (beta lactamase producer) strain. The format is functional. The method in brief: as §1
The test system of experiment [8] is Pseudomonas aeruginosa. In words: Bacterial challenge for systemic murine infection against Pseudomonas aeruginosa 8780. The format is functional. The method in brief:
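Mouse protection test in CD1 Swiss albino mice (18-20 g) infected intraperitoneally with 0.5 mL of diluted bacterial suspension. Subcutaneous doses (250 to 0.05 mg/kg) were given immediately after infection and again 3 h later. Six mice per group were used. ED50 was obtained by the Reed-Muench method.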

The subject of experiment [9] is Streptococcus pneumoniae. In words: Bacterial challenge for systemic murine infection against Streptococcus pneumoniae 6301. The format is functional.
Experiment [10] relates to Serratia marcescens. The experiment is described as follows: Bacterial challenge for systemic murine infection against Serratia marcescens SM. The format is functional. The method in brief: as §2
The test system of experiment [11] is Escherichia coli. In words: In vitro minimum inhibitory concentration was measured against Escherichia coli ATCC 25922 strain. The format is functional. The method in brief:
as §1

Experiment [12] deals with T1, Penicillin-binding protein 1B (Escherichia coli K-12) (UniProt P02919).
T1 sequence (whole entry): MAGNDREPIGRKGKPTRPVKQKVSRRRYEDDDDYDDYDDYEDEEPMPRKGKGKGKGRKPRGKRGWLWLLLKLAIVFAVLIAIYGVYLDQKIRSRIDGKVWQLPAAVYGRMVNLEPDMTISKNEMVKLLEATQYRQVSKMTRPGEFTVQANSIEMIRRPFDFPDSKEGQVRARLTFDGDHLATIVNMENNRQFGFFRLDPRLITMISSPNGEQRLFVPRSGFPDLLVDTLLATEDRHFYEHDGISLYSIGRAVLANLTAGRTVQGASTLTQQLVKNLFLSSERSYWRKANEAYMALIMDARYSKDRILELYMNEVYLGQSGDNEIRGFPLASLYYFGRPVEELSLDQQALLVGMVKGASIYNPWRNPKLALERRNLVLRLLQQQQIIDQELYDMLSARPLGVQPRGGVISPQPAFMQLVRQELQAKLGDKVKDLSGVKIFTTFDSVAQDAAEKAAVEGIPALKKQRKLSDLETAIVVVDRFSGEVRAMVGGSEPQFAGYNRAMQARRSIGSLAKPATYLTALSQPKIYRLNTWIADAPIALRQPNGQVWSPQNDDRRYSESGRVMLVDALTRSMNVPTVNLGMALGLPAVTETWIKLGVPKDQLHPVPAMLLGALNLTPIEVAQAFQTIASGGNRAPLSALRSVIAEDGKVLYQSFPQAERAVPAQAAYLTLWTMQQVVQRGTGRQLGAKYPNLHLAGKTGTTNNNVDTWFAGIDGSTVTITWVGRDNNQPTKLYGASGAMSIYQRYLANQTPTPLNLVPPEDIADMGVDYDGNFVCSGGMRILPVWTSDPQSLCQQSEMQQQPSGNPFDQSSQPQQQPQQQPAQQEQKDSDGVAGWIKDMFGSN
The experiment is described as follows: Affinity for penicillin binding protein 1b of Escherichia coli UB1005 (DC0) was evaluated. The arrangement: unit not given here. The method in brief:
(§3)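 Solubilised membranes from sonicated E. coli UB1005 served as the binding-protein source. Binding was read as inhibition of [14C]penicillin G binding.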

Experiment [13] has as its system Enterobacter cloacae. The experiment is described as follows: In vitro minimum inhibitory concentration was measured against Enterobacter cloacae p99 (beta lactamase producer) strain. The format is functional.
Experiment [14] addresses T2, Penicillin-binding protein 1A (Escherichia coli K-12) (UniProt P02918).
T2 sequence (whole entry): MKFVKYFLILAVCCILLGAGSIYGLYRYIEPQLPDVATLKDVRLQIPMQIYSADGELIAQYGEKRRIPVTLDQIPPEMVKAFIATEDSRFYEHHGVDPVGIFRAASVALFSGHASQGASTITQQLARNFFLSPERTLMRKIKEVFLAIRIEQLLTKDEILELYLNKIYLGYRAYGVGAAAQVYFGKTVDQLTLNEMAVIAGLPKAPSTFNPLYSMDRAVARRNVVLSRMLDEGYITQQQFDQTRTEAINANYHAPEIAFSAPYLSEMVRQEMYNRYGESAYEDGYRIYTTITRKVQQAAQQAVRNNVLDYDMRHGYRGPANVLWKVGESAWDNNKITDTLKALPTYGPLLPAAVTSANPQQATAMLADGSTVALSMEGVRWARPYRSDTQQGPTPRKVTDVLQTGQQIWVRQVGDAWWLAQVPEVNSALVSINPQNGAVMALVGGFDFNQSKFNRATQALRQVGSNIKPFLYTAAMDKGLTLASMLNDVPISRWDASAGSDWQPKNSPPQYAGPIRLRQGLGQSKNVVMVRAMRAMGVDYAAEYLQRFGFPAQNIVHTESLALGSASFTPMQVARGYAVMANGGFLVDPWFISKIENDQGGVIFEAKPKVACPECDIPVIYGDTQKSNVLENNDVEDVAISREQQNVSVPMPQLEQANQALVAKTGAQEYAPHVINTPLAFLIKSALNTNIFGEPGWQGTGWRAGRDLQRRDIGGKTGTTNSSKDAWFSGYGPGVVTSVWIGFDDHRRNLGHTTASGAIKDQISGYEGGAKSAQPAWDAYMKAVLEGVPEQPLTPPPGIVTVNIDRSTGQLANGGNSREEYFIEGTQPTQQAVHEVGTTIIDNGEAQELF
In words: Affinity for penicillin binding protein 1a of Escherichia coli UB1005 (DC0) was evaluated. More on the design: unit not given here. The method in brief:
as §3

Experiment [15] relates to Staphylococcus aureus. In words: In vitro minimum inhibitory concentration was measured against Staphylococcus aureus smith strain. The format is functional.
Experiment [16] has as its system Enterococcus faecalis. In words: In vitro minimum inhibitory concentration was measured against Enterococcus faecalis ATCC 29212 strain. The format is functional. Put shortly:
as §1

Values after ≈ are worked out from the molar mass of the structure shown.

Consider `CO/N=C(\C(=O)N[C@@H]1C(=O)N2C(C(=O)O)=C(COC(C)=O)CS[C@H]12)c1csc(N)n1` [CEFOTAXIME], for which the minimum inhibitory concentration (MIC) in experiment [1] was 32 µg/mL (≈ 70.3 µM); in [2], 0.031 µg/mL (≈ 0.0681 µM); in experiment [3], 16 µg/mL (≈ 35.1 µM); in experiment [5] it was 0.125 µg/mL (≈ 0.274 µM); in experiment [6], 0.031 µg/mL (≈ 0.0681 µM); in [7], above 128 µg/mL. Also, the minimum inhibitory concentration (MIC) in experiment [11] was 0.063 µg/mL (≈ 0.138 µM); in experiment [13], 64 µg/mL (≈ 141 µM); in [15], 2 µg/mL (≈ 4.39 µM); in experiment [16] it was 0.25 µg/mL (≈ 0.549 µM). The LD50 is listed as 50 in experiment [4], above 250 in [8], 69 in [9] and below 25 in [10]. The Binding affinity amounted to 0.5 in [12] and 0.1 in experiment [14].

As to `CO/N=C(\C(=O)N[C@@H]1C(=O)N2C(C(=O)O)=C(CN3CCN(c4cc5c(cc4F)c(=O)c(C(=O)O)cn5C4CC4)CC3)CS[C@H]12)c1csc(N)n1`, the minimum inhibitory concentration (MIC) in experiment [1] was 1 µg/mL (≈ 1.38 µM); in experiment [2] it was 0.125 µg/mL (≈ 0.172 µM); in [3], 8 µg/mL (≈ 11 µM); in experiment [5], 0.5 µg/mL (≈ 0.688 µM); in experiment [6], 1 µg/mL (≈ 1.38 µM); in experiment [7], 0.25 µg/mL (≈ 0.344 µM). In addition, the MIC in [11] worked out at 0.125 µg/mL (≈ 0.172 µM); in [13], 0.125 µg/mL (≈ 0.172 µM); in [15], 4 µg/mL (≈ 5.5 µM); in experiment [16] it was 4 µg/mL (≈ 5.5 µM). The LD50 in experiment [4] was 7055; in experiment [8] it was above 10000; in experiment [9], above 10000; in experiment [10] it was 27. The Binding affinity in [12] and in experiment [14] was above 100 in each case.

Values taken from ChEMBL document CHEMBL1127320, “Dual-action cephalosporins incorporating a 3'-tertiary-amine-linked quinolone” (J Med Chem, 1994).
